Data on 17 compounds can be found in ChEMBL document CHEMBL3612006, “Novel dialkylphosphorylhydrazones: Synthesis, leishmanicidal evaluation and theoretical investigation of the proposed mechanism of action” (Eur J Med Chem, 2015).

Active and inactive are the calls of the source. The rule behind the calls is not given here. Some results are limits rather than exact numbers.

By IC50 is commonly meant the concentration needed to halve the response being measured. What is called inhibition is the share of the control response that was lost under treatment.

Data set [1] relates to Leishmania braziliensis. Nature of the data set: Leishmanicidal activity against Leishmania braziliensis MHOM/BR/01/BA788 after 48 hrs. Particulars: MHOM/BR/01/BA788, 48 h. The data set is classed as functional, organism-based. A digest of the protocol:
(§1)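 Log-phase promastigotes at 10⁵ per well in medium with 10% heat-inactivated FCS, 2 mM L-glutamine, gentamicin and 2% human urine were grown with compound at 26 °C for 48 h. Parasites were counted by automatic cell counter, with inhibition expressed as % of DMSO-treated control. Triplicates, with experiments repeated at least twice.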

Data set [2] is described as follows: Cytotoxicity against mouse J774 cells after 48 hrs by MTT assay. The data set is classed as cell-based. Conditions: read-out: LC50. In short, it runs like this:
(§2)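 J774 murine macrophages in DMEM with 2 mM L-glutamine, 10 mM HEPES, 10% FCS and gentamicin were seeded at 1.5 × 10⁵ cells/well and attached for 24 h at 37 °C. Cells were exposed to 1, 10 or 100 µM for 48 h, then given MTT for 1 h at 37 °C in the dark. Formazan was dissolved in DMSO and read at 540 nm. Triplicates with growth controls.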
Background: Formazan colour is commonly taken as a measure of viable cells.

Data set [3] has as its system Leishmania braziliensis. The data set can be described thus: Leishmanicidal activity against Leishmania braziliensis MHOM/BR/01/BA788 after 48 hrs relative to control. The data set is classed as functional. Also on record: concentration or dose not given beside the values. A digest of the protocol:
as §1

Data set [4] concerns Leishmania amazonensis. The data set can be described thus: Leishmanicidal activity against Leishmania amazonensis MHOM/BR/87/BA125 after 48 hrs. Type of data set: functional, organism-based. Particulars: MHOM/BR/87/BA125, 48 h. In short, it runs like this: as §1
Data set [5] deals with Leishmania amazonensis. The data set can be described thus: Leishmanicidal activity against Leishmania amazonensis MHOM/BR/87/BA125 after 48 hrs relative to control. Also on record: concentration or dose not given beside the values. The data set is classed as functional. In short, it runs like this: as §1
The test system of data set [6] is Leishmania amazonensis. Nature of the data set: Antiamastigote activity against Leishmania amazonensis MHOM/BR/87/BA125 infected in BALB/c mouse peritoneal macrophages assessed as decrease of percentage of infected macrophages at 1 uM after 48 hrs by Giemsa staining. The data set is classed as functional, organism-based. In short, it runs like this: (§3)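 Thioglycollate-elicited BALB/c peritoneal macrophages, 4 × 10⁵ per well on coverslips in DMEM with 10% FBS, adhered overnight and were infected with L. amazonensis promastigotes at 37 °C for 4 h. Free parasites were removed, then compounds were added (1, 10, 100 µM; DMSO ≤0.01%) for 48 h at 37 °C, 5% CO2. Infection index = % infected × mean amastigotes per macrophage.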

Data set [7] has as its system Leishmania amazonensis. The data set can be described thus: Antiamastigote activity against Leishmania amazonensis MHOM/BR/87/BA125 infected in BALB/c mouse peritoneal macrophages assessed as inhibition of infection index after 48 hrs by Giemsa staining. The data set is classed as functional, organism-based. A digest of the protocol:
as §3

The test system of data set [8] is Leishmania amazonensis. Nature of the data set: Antiamastigote activity against Leishmania amazonensis MHOM/BR/87/BA125 infected in BALB/c assessed as decrease of parasite load in draining lymph nodes at 30 mg/kg, po qd for 28 days measured up to 30 days. Type of data set: functional, organism-based. A digest of the protocol: (§4)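 BALB/c mice (n = 5 per group) infected in the ear dermis with 10⁵ L. amazonensis promastigotes, then dosed orally with 30 mg/kg/day in water for 28 days. After treatment, infected ears and draining lymph nodes were excised, homogenized and serially diluted in Schneider medium with 10% FCS for a limiting dilution assay. Groups were compared to control by one-way ANOVA with Dunnett's test.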

Data set [9] has as its system Leishmania amazonensis. Nature of the data set: Antiamastigote activity against Leishmania amazonensis MHOM/BR/87/BA125 infected in BALB/c mouse peritoneal macrophages assessed as inhibition of infection index at 100 uM after 48 hrs by Giemsa staining. The data set is classed as functional. Conditions: MHOM/BR/87/BA125, 48 h. A digest of the protocol: as §3
For data set [10], the system named is Leishmania amazonensis. Nature of the data set: Antiamastigote activity against Leishmania amazonensis MHOM/BR/87/BA125 infected in BALB/c mouse peritoneal macrophages assessed as decrease of percentage of infected macrophages at 1 to 100 uM after 48 hrs by Giemsa staining. Type of data set: functional, organism-based. In short, it runs like this:
as §3

Data set [11] relates to Leishmania amazonensis. Nature of the data set: Antiamastigote activity against Leishmania amazonensis MHOM/BR/87/BA125 infected in BALB/c assessed as decrease of lesion size in ear at 30 mg/kg, po qd for 28 days measured up to 30 days. Type of data set: functional. In short, it runs like this: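 Female BALB/c mice, 6-8 weeks old, inoculated in right ear dermis with 10⁵ stationary-phase L. amazonensis promastigotes in sterile saline. From the second week post-infection, groups of 5 were dosed orally once daily for 28 days at 30 mg/kg/day in water; vehicle control received water orally. Lesion size was taken as infected minus contralateral ear thickness, measured twice weekly by digital caliper.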

Data set [12] deals with Leishmania amazonensis. Nature of the data set: Antiamastigote activity against Leishmania amazonensis MHOM/BR/87/BA125 infected in BALB/c mouse peritoneal macrophages assessed as decrease of percentage of infected macrophages at 100 uM after 48 hrs by Giemsa staining. The data set is classed as functional. Particulars: MHOM/BR/87/BA125, 48 h. A digest of the protocol:
as §3

For data set [13], the system named is Leishmania amazonensis. Nature of the data set: Antiamastigote activity against Leishmania amazonensis MHOM/BR/87/BA125 infected in BALB/c assessed as decrease of parasite load in ear at 30 mg/kg, po qd for 28 days measured up to 30 days. The data set is classed as functional, organism-based. A digest of the protocol: as §4
Data set [14] concerns Leishmania amazonensis. Nature of the data set: Antiamastigote activity against Leishmania amazonensis MHOM/BR/87/BA125 infected in BALB/c mouse peritoneal macrophages assessed as decrease of percentage of infected macrophages at 10 to 100 uM after 48 hrs by Giemsa staining. The data set is classed as functional, organism-based. A digest of the protocol:
as §3

Data set [15] deals with Leishmania amazonensis. The data set can be described thus: Antiamastigote activity against Leishmania amazonensis MHOM/BR/87/BA125 infected in BALB/c mouse peritoneal macrophages assessed as decrease of number of intracellular parasites per macrophage at 1 to 100 uM after 48 hrs by Giemsa staining. Type of data set: functional, organism-based. In short, it runs like this:
as §3

The test system of data set [16] is J774. Nature of the data set: Cytotoxicity against mouse J774 cells at 100 uM after 48 hrs by MTT assay. The data set is classed as cell-based. Conditions: j774, 48 h. In short, it runs like this:
as §2

As to `CCCCOP(=O)(N/N=C/c1ccccn1)OCCCC` (mixture of isomers), the concentration for half-maximal inhibition (IC50) in data set [1] worked out at 0.06 µM; in [4], 6.2 µM. Moreover, the CC50 at 48 h in [2] was greater than 100 µM. The Efficacy was 76.3% in data set [3] and 69.5% in data set [5].
Consider `CCC(C)OP(=O)(N/N=C/c1cccnc1Br)OC(C)CC` (stereo not given), for which the IC50 in data set [1] is 5.2 µM; in [4], less than 0.001 µM. For the same compound, in data set [6], the result was inactive. Further, the CC50 at 48 h in data set [2] was greater than 100 µM. For the same compound, the Efficacy in [3] stood at 80.1%; in [5], 95.3%. For the same compound, the inhibition result in [7] is “Dose-dependent effect”. In addition, the outcome in data set [8], in data set [10], in data set [13], in data set [14] and in data set [15] was Active. The figures for the inhibition at 100 µM in data set [9] and in data set [12] were 97.9% and 82.2%, respectively. Also, the Activity in data set [11] turned out to be 0.0804 mm.
Turning to `CCC(C)OP(=O)(N/N=C/c1cncc(Br)c1)OC(C)CC` (stereo not given), the IC50 in data set [1] is 3.6 µM; in [4], 26.3 µM. The outcome in data set [6] and in data set [13] was inactive. For the same compound, the CC50 at 48 h in [2] was greater than 100 µM. Moreover, the Efficacy in [3] worked out at 92.2%; in data set [5], 93.8%. For the same compound, in data set [7], the inhibition entry was “Dose-dependent effect”. The result in data set [8], in [10], in data set [14] and in [15] was Active. The inhibition at 100 µM came to 99.9% in data set [9] and 99.3% in [12]. The Activity in [11] is reported as 0.0527 mm.
With `CCCCCCCCCCCCCCCCOP(=O)([O-])OCC[N+](C)(C)C` [MILTEFOSINE], the half-inhibitory concentration (IC50) in data set [1] stood at 0.7 µM; in data set [4], 3.4 µM. In data set [2], the CC50 at 48 h is greater than 100 µM. The Efficacy in [3] worked out at 84.5%; in data set [5] it was 96.3%. Besides, the outcome in [8] and in [13] was Active. In data set [9], the inhibition at 100 µM was determined as 100%.
In the case of `CC(C)OP(=O)(N/N=C/c1ccccn1)OC(C)C`, the IC50 in [1] was 0.7 µM; in data set [4] it was greater than 100 µM. Besides, the CC50 at 48 h in [2] was greater than 100 µM. Besides, the Efficacy in [3] is 56.3%. In addition, in [5], the Efficacy entry is “inactive”.
Turning to `CCOP(=O)(N/N=C/c1cccnc1)OCC`, the IC50 in data set [1] and in data set [4] was greater than 100 µM each time. The CC50 at 48 h in [2] is greater than 100 µM. Also, the Efficacy entry in [3] and in [5] was “inactive” each time.
For the compound `CCOP(=O)(N/N=C/c1ccncc1)OCC`, the IC50 in [1] and in [4] was greater than 100 µM in each case. Besides, in [2], the CC50 at 48 h is greater than 100 µM. Also, the Efficacy entry in data set [3] and in data set [5] was “inactive” in each case.
`CC(C)COP(=O)(N/N=C/c1ccccn1)OCC(C)C`: the IC50 was greater than 100 µM in data set [1] and 98.3 µM in data set [4]. The CC50 at 48 h in [2] is greater than 100 µM. Also, the Efficacy result in [3] is “inactive”. The Efficacy in data set [5] is 40.7%.
On to `CCC(C)OP(=O)(N/N=C/c1c(Cl)cncc1Cl)OC(C)CC` (stereo not given), for which the IC50 was 0.03 µM in data set [1] and 26 µM in data set [4]. The CC50 at 48 h in data set [2] was greater than 100 µM. For the same compound, the Efficacy amounted to 74.1% in data set [3] and 92.4% in data set [5]. The Activity in data set [16] is listed as 20.5%.
For the compound `CCOP(=O)(N/N=C/c1ccccn1)OCC` (mixture of isomers), the half-maximal inhibitory concentration (IC50) in data set [1] was 7.5 µM; in data set [4] it was greater than 100 µM. Moreover, the CC50 at 48 h in data set [2] is greater than 100 µM. The Efficacy in data set [3] worked out at 62.1%. The Efficacy entry in data set [5] is “inactive”.
For the compound `CC(C)COP(=O)(N/N=C/c1ccncc1)OCC(C)C`, the IC50 in data set [1] was 0.06 µM; in [4] it was greater than 100 µM. In addition, the CC50 at 48 h in data set [2] was greater than 100 µM. Besides, in [3], the Efficacy is on record as 84.2%. Also, the Efficacy entry in data set [5] was “inactive”.
Consider `CC(C)OP(=O)(N/N=C/c1cccnc1)OC(C)C`, for which the figures for the IC50 in data set [1] and in data set [4] were 0.4 µM and greater than 100 µM, respectively. For the same compound, the CC50 at 48 h in data set [2] is greater than 100 µM. Also, the Efficacy in data set [3] came out at 75.9%. Also, in data set [5], the Efficacy entry is “inactive”.
Take `CCCCOP(=O)(N/N=C/c1ccncc1)OCCCC`: the half-maximal inhibitory concentration (IC50) in data set [1] amounted to 5.1 µM; in data set [4], 99.3 µM. In [2], the CC50 at 48 h was greater than 100 µM. Further, the Efficacy in data set [3] worked out at 77.2%; in [5], 45.5%.
As for `CC(C)COP(=O)(N/N=C/c1cccnc1)OCC(C)C`, the half-maximal inhibitory concentration (IC50) came to 40.7 µM in [1] and 83.3 µM in data set [4]. In addition, the CC50 at 48 h in data set [2] is greater than 100 µM. Besides, the figures for the Efficacy in data set [3] and in data set [5] were 81.6% and 52.8%, respectively.
With `N=C(N)c1ccc(OCCCCCOc2ccc(C(=N)N)cc2)cc1` [PENTAMIDINE], the 50% inhibitory concentration (IC50) was determined as 0.06 µM in data set [1] and 1.8 µM in data set [4]. The CC50 at 48 h in data set [2] is greater than 100 µM. Besides, the Efficacy worked out at 95.7% in data set [3] and 93.8% in data set [5]. For the same compound, the Activity in data set [16] was 28.8%.
With `CC(C)OP(=O)(N/N=C/c1ccncc1)OC(C)C`, the IC50 in data set [1] and in data set [4] was greater than 100 µM throughout. For the same compound, the CC50 at 48 h in [2] is greater than 100 µM. Moreover, the Efficacy entry in [3] and in data set [5] was “inactive” each time.
For `CCCCOP(=O)(N/N=C/c1cccnc1)OCCCC`, the IC50 in data set [1] stood at 5.4 µM; in data set [4], 53.3 µM. In [2], the CC50 at 48 h was greater than 100 µM. In addition, the results for the Efficacy in data set [3] and in data set [5] were 87.9% and 85.6%, respectively.
